Compound activity from PubChem.
An excerpt weighted towards active compounds, which were near 3.9% of everything screened.
STAT3 activator = IL-6 driven STAT3 reporter potentiators, primary screen, U3A cells, luciferase, luminescence, MLSCN library; IL-6 STAT3-luciferase reporter; 100% = signal with IL-6 EC80 alone; activation (% of control), % at 5.6 µM; 190,000 tested, 0.91% active; AID 871, 2007;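 active = activation above the screen-wide mean of compound activation plus 3 SD, cut at about 130% in these data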
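system = STAT3-luciferase reporter U3A cells | reagent = IL-6 stimulus at 33 ng/mL final | timing = 1 h compound pre-exposure, 6 h IL-6 stimulation, 37 °C | measured by = luminescence | evaluation = % activation versus median of IL-6-stimulated wells | control set = IL-6-only wells as 100% reference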
NF-kB expr up = activators of NF-kB expression in neurons, primary screen, cell-based, HTS. human neuronal cells, NF-kB reporter expression; stronger effect = higher value. 190,000 tested, 1.6% active. fold change at 12.5 µM; in the data active = fold change above about 3.3
Pf gametocyte = late stage P. falciparum gametocyte viability inhibitors, primary screen, ATP luminescence, HTS; inhibition, % at 10.9 µM; AID 743093, 2013; 150,000 tested, 0.065% active; P. falciparum stage V gametocytes, 24 h;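 active = inhibition above the mean plus 3 SD of compounds within the control limits, set per campaign, cut at about 38% in these data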
STAT1 blocker = STAT1 signaling inhibitors, primary screen, cell-based, HTS, luciferase reporter; 200,000 tested, 0.35% active; inhibition, % at 5.5 µM; NIH 3T3 STAT1-luciferase reporter, IFN-gamma, luminescence;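 active = inhibition above a set limit, the mean inhibition across all tested compounds plus 3 SD, cut at about 34% in these data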
STAT1 act = STAT1 signaling activators, primary screen, cell-based, HTS, luciferase reporter; NIH 3T3 STAT1-luciferase reporter, IFN-gamma, luminescence; 100% = IFN-gamma alone, no compound; activation (% of control), % at 5.5 µM; 200,000 tested, 2.6% active;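 active = activation above the screen-wide mean activation plus 3 SD, cut at about 130% in these data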
APP 5'UTR act = activators of APP 5'UTR luciferase reporter, primary screen, SH-SY5Y cells; SH-SY5Y APP 5'UTR luciferase reporter, luminescence; zero percent = DMSO vehicle wells; activation, % at 2 µM; 190,000 tested, 1% active; AID 1276, 2008;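 active = activation above a set limit, based on mean plus 3 SD of controls, cut at about 140% in these data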
Hits are given with their value; . = inactive; / = not tested or not shown.

SMILES	STAT3 activator	NF-kB expr up	Pf gametocyte	STAT1 blocker	STAT1 act	APP 5'UTR act
CCCOc1ccc(C(=O)Nc2ccc(S(=O)(=O)Nc3cc(C)nc(C)n3)cc2)cc1	/	/	.	/	/	/
COc1ccc(C(=O)NC2CC3CCCC(C2)N3Cc2ccccc2)cc1OC (stereo not given)	/	/	.	/	/	/
O=C(NCCCCc1ccccc1)c1ccc(F)cc1	/	/	.	/	/	/
CC(=O)N1N=C(c2ccc(C)cc2)CC1c1ccc2c(c1)OCO2 (stereo not given)	/	/	.	/	/	/
COc1ccc(-c2[nH]ncc2CN2CCCC2c2nonc2C)c(F)c1 (stereo not given)	.	.	39	.	.	.
Cc1oc(-c2ccc(Cl)cc2)cc1C(=O)/C(C#N)=C/Nc1ccccc1	/	/	.	/	/	/
Cc1ccc(OCC(=O)Nc2cccc(-c3nnc(-c4ccccc4)o3)c2)c(C)c1	.	.	.	.	132.4	.
CC(C)(C)OC(=O)N/N=C/c1ccc(Br)cc1	.	4.47	.	.	148.9	.
CN(C)c1ccc(/C=C(\C#N)c2ccccn2)cc1	.	.	.	54	.	.
Cc1c(/C(O)=C2/C(=O)C(=O)N(Cc3cccnc3)C2c2cccs2)cnn1-c1ccccc1 (stereo not given)	.	.	.	.	141	141
COc1ccc(-c2noc(-c3ccc4c(c3)OCO4)n2)cc1	.	3.93	/	.	.	.
CCCCOc1ccc(C2NC(=O)NC(C)=C2C(C)=O)cc1OCC (stereo not given)	.	.	/	.	.	.
CNc1ncc(C(=O)c2ccc(Cl)cc2)s1	.	4.04	/	.	.	.
CCOC(=O)c1sc(-c2ccc(F)cc2)cc1N	.	.	/	.	.	.
NNc1nc2sc3c(c2c(=O)n1Cc1ccccc1)CCC3	/	/	.	/	/	/
Nc1nc2ccc(C(=O)Nc3ccccc3)cc2s1	156.1	.	/	.	147.6	.
Cc1nc2c(-c3ccc(F)cc3)cnn2c2c1CCC2	.	.	.	.	130	.
COc1ccccc1NC(=O)CN(Cc1ccco1)C(=O)c1ccc(Cl)nc1	.	.	.	.	.	.
COc1ccc(C)cc1NC(=O)c1cnc2scc(C)n2c1=O	.	.	/	.	.	.
COCCCN=C1NN=C(c2cc(C)n(-c3ccccc3)c2C)CS1	.	.	.	.	.	.
CC(C)Oc1ccc(C(=O)NC2=NCCS2)cc1	.	8.3	.	.	.	154
CCCCS(=O)(=O)N1CCC(C(=O)Oc2ccc(Cl)cc2)CC1	/	/	.	/	/	/
CC(C)Nc1ncnc2c1cnn2-c1ccccc1	.	4.04	/	.	135.6	.
COc1cccc(C(=O)Cn2c(NCCO)nc3ccccc32)c1	.	.	/	.	.	.
N/C(=N\OC(=O)c1cccc([N+](=O)[O-])c1)c1ccccn1	.	.	.	.	132.9	.
SMILES	STAT3 activator	NF-kB expr up	Pf gametocyte	STAT1 blocker	STAT1 act	APP 5'UTR act
Cc1nc(-c2ccc(NC(=O)c3ccccc3)cc2)cs1	.	7.52	.	.	.	184.3
CC1c2ccccc2N(NC(=O)Cc2ccccc2)C1C (stereo not given)	/	/	.	/	/	/
C#CCOCCOCCOCCNc1nc(N2CCN(C(=O)Cn3cc(CCO)nn3)CC2)nc(N2CCN(C(=O)Cn3cc(CCCCN)nn3)CC2)n1	/	/	.	/	/	/
COc1ccc(C(=O)Nc2nnc(CCS(=O)(=O)c3ccc(C)cc3)s2)cc1	.	.	.	.	.	.
N#C/C(=N\Nc1ccc(Br)cc1)C(=N)N1CCOCC1	.	.	/	.	146	.
CCOc1ccc(S(=O)(=O)N(C)c2ccc(OCC(=O)Nc3nccs3)cc2)cc1	.	.	.	.	.	.
Cc1nn(Cc2cccc(F)c2)c(C)c1NC(=O)c1ccc(COc2ccccc2Cl)cc1	.	.	/	.	.	.
CCC(C)(C)c1nnc(NC(=O)CCC2CCCCC2)s1	/	/	.	/	/	/
Cc1ccc(C(=O)Nc2nccc(-c3cccs3)n2)cc1	.	.	.	.	.	.
CC(C)Oc1cccc(C(=O)NC(=S)Nc2ccccc2)c1	.	.	/	.	144.6	.
COc1cccc(C(=O)Nc2ccc(-c3nnc(-c4ccco4)o3)cc2)c1	.	.	/	.	.	.
O=C(CCSc1ccccc1)NC1CCCCCC1	.	.	.	.	143.9	.
COCCCNC(=O)Cn1cc(/C=C(\C#N)C(=O)NC2CCCC2)c2ccccc21	/	/	.	/	/	/
Cc1ccnc(NC(=O)c2cc3ccccc3oc2=O)c1	.	5.93	.	.	143.8	151.8
CCN(Cc1ccccc1)C(=O)COC(=O)Cn1cnc2ccccc21	.	.	.	.	.	.
